An excerpt weighted towards active compounds, which were near 2.3% of everything screened.
TRPC4 agonist: opens the mouse TRPC4 cation channel; Q9QUQ5; HEK293 TRPC4beta/mu-opioid, Fluo4 calcium fluorescence; active compounds read high; B-score at 10 µM; hit rate 0.49% among 310,000;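 active = B-score above 5 SD of library B-scores, and initial fluorescence ratio not above library mean plus 5 SD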;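 also: positive B-score marks a calcium rise read as TRPC4 activation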
Target sequence (Q9QUQ5 whole entry, looked up): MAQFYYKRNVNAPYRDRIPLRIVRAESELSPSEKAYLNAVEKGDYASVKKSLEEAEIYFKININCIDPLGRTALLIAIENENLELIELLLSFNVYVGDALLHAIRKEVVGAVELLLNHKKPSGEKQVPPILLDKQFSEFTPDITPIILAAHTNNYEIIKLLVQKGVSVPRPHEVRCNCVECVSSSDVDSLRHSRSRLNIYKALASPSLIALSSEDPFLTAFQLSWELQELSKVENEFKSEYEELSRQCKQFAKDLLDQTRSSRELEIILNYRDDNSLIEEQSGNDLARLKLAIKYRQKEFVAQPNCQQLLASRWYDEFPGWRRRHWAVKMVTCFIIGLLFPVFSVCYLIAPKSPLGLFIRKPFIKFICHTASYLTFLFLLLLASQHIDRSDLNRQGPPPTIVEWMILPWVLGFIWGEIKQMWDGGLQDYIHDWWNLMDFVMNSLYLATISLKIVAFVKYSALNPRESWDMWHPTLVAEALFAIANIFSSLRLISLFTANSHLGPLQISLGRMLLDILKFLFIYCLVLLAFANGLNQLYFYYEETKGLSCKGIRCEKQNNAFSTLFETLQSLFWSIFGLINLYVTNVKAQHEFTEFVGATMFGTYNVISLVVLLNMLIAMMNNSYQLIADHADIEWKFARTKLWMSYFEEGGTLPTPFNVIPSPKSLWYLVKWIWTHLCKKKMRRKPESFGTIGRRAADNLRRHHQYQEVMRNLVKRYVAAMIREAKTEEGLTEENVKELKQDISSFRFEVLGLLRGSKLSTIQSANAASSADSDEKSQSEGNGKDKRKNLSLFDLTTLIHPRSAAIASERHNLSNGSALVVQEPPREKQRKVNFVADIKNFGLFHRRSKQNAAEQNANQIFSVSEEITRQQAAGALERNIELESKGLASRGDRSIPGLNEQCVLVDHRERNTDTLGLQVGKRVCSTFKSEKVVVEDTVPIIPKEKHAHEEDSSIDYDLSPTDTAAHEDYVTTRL
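System – HEK293 cells stably co-expressing mouse TRPC4beta and mu-opioid receptor · Signal – Fluo4 calcium-sensitive dye fluorescence, kinetic, 1 Hz baseline · Benchmarks – buffer (low) and maximal DAMGO (high) · Read-out – B score of integrated fluorescence ratio per well · Incubation – dye loading 45 min room temperature, 110 s kinetic read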
TRPC4 potent: allosterically enhances the mouse TRPC4 cation channel | HEK293 TRPC4beta/mu-opioid, DAMGO EC20, Fluo-4 Ca2+ flux; active compounds read high | B-score at 10 µM | hit rate 0.42% among 310,000;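 active = B-score of calcium response area above 5 SD of library B-scores, with initial fluorescence ratio within 5 SD of library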
TRPC6 activator: mouse TRPC6 channel activation. Q61143. B-score at 10 µM. hit rate 0.13% among 310,000. HEK293-TRPC6 membrane potential dye fluorescence; active compounds read high. AID 2550;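 active = B-score of the integrated fluorescence ratio above library mean plus 3 SD, and starting fluorescence ratio within library mean plus 5 SD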;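 also: higher score means more depolarization so channel activation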
TRPC4 block: blocks the mouse TRPC4 cation channel. B-score at 10 µM. HEK293 TRPC4beta/mu-opioid, DAMGO-evoked Fluo4 calcium flux; active compounds read low. hit rate 0.39% among 300,000. Q9QUQ5;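 active = B-score over 3 SD under the library average, no early fluorescence shift, positive overall ratio signal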
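test system = HEK293 cells with stable TRPC4beta plus mu-opioid receptor expression | detection = Fluo4 Ca2+ flux fluorescence | read-out = integrated fluorescence ratio relative to baseline, converted to per-well B score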
TRPC6 inhibitor: blocks the mouse TRPC6 cation channel | Q61143 | HEK293-TRPC6, membrane potential dye, ACh-evoked depolarization; active compounds read low | B-score at 10 µM | hit rate 1.1% among 310,000 | AID 2553;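 active = B-score under library mean minus 3 SD, initial fluorescence not abnormally high, positive integrated signal ratio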;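 also: B-score derived from integrated fluorescence ratio over the kinetic read; more negative B-score means stronger inhibition of depolarization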
TRPC4 spec 2: second check of whether TRPC6 inhibitors also affect mouse TRPC4; shares compounds with TRPC6 inhibitor; HEK293 TRPC4/MOR, membrane potential dye fluorescence; channel activated by saturating DAMGO dose; inhibition, % at 10 µM; hit rate 42% among 920; AID 2776;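 active = compounds whose fluorescence signal differed from control wells by over 3 SD, either direction, in both duplicate plates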
TRPC4 spec: tests whether TRPC6 inhibitors also affect mouse TRPC4; shares compounds with TRPC6 inhibitor; HEK293 TRPC4/mu-opioid, membrane potential fluorescence; activity change, negative = inhibition, % at 10 µM; hit rate 61% among 920; AID 2777;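 active = rise or fall in signal beyond 3 SD of buffer-only wells in both replicate plates, either sign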;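 also: integrated kinetic ratio of fluorescence range over baseline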
HEK293 MPD ctr 2-1: second counter-screen for TRPC6 inhibitors: parental HEK293 cells. shares compounds with TRPC6 inhibitor. parental HEK293 membrane potential dye fluorescence; maximal acetylcholine challenge after compound addition. signal change vs control, % at 10 µM. hit rate 31% among 920;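 active = membrane potential signal moving either way by over 3 SD of the maximum-effect control, in both duplicate plates, meaning non-specific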
HEK293 MPD ctr-1: checks TRPC6 inhibitor effects in parental HEK293 cells. shares compounds with TRPC6 inhibitor. parental HEK293 membrane potential dye fluorescence. membrane potential signal change, % at 10 µM. hit rate 60% among 920. AID 2780;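 active = membrane potential signal shifting up or down by more than 3 SD of buffer-only wells, on both duplicate plates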
HEK293 MPD ctr-2: counter-screen for TRPC6 modulators: effect in parental HEK293 cells. shares compounds with TRPC6 inhibitor. hit rate 51% among 2,400. membrane potential dye fluorescence. membrane potential signal change, % at 10 µM;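 active = membrane potential signal moves up or down beyond 5 SD from buffer-only wells, on both duplicate plates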
HEK293 MPD ctr 2-2: second counter-screen for TRPC6 modulators: effect in parental HEK293 cells; shares compounds with TRPC6 inhibitor; membrane potential dye fluorescence; after compound, maximal acetylcholine stimulation; inhibition, % at 10 µM; hit rate 14% among 2,400;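 active = membrane potential signal drops by more than 5 SD from the mean control signal, in both duplicate plates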
TRPC4/MOR mod: selectivity of TRPC6 modulators against mouse TRPC4; shares compounds with TRPC6 inhibitor; HEK293 TRPC4/mu-opioid, membrane potential fluorescence; percent change from control (negative = decrease, positive = increase), % at 10 µM; hit rate 69% among 2,400;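 active = membrane potential signal moved up or down beyond 5 SD of buffer control wells, in both duplicate plates, actives on both sides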
TRPC4 ctr inh 2: second check of whether TRPC6 modulators also affect mouse TRPC4 | shares compounds with TRPC6 inhibitor | HEK293 TRPC4/mu-opioid, membrane potential dye fluorescence; stimulated with maximal-effect DAMGO | inhibition, % at 10 µM | hit rate 55% among 2,400;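 active = drop in membrane potential signal beyond 5 SD of the control wells in both duplicate plates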;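 also: TRPC4 counter screen for TRPC6 hits run under conditions tuned for TRPC6 not TRPC4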
TRPC6 block conf: confirmation of mouse TRPC6 inhibitors; shares compounds with TRPC6 inhibitor; HEK293-TRPC6, membrane potential dye, ACh-evoked depolarization; inhibition, % at 10 µM; hit rate 43% among 3,300; AID 488960;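 active = fluorescence ratio falls more than 5 SD below the full-stimulation control mean, in both duplicate runs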;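 also: integrated fluorescence ratio of peak minus minimum over baseline after agonist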
TRPC6 act confirm: confirmation of mouse TRPC6 activators. shares compounds with TRPC6 inhibitor. activation, % at 10 µM. hit rate 11% among 2,800. AID 488961. HEK293-TRPC6 membrane potential dye fluorescence, FDSS;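 active = ratio signal rise beyond 5 SD above unstimulated control wells' mean, seen in both duplicate runs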
Hits are given with their value; – = inactive; · = no result shown; + = active, no number.

SMILES | TRPC4 agonist | TRPC4 potent | TRPC6 activator | TRPC4 block | TRPC6 inhibitor | HEK293 MPD ctr-2 | HEK293 MPD ctr 2-2 | TRPC4/MOR mod | TRPC4 ctr inh 2 | TRPC6 block conf | TRPC6 act confirm | others
CC1CCN(S(=O)(=O)c2ccc(Cl)cc2Br)CC1 | – | – | – | – | – | · | · | · | · | · | ·
CCOc1cc(/C=C2\N=C(SC)SC2=O)cc([N+](=O)[O-])c1OC(C)=O | – | – | – | – | -5.1 | – | – | – | 39% | – | –
O=C(c1ccccc1)N1CCN(Cc2ccccc2C(F)(F)F)CC1 | – | – | 12 | – | – | – | – | 18% | – | · | 134%
CCN(CC)CCCN(C(=O)c1ccc(Br)cc1)c1nc(-c2ccc(OC)cc2)cs1 | – | – | – | – | -6.2 | – | – | – | 72% | 53% | –
Cc1ccccc1NC(=S)NCc1cccn1C | – | – | – | – | – | · | · | · | · | · | ·
CCc1cccc2c1Sc1ccccc1CC2N1CCNCC1 (stereo not drawn) | – | – | – | – | -5.52 | – | – | – | 70.0% | 49.5% | –
O=C(O)CSc1c2c(nc3cc(C(=O)Nc4cccc(C(F)(F)F)c4)ccc13)CCC2 | – | – | – | – | – | · | · | · | · | · | ·
N#CCCN(C(=O)COc1ccc(F)cc1Br)c1ccccc1F | – | – | – | – | – | · | · | · | · | · | ·
O=C(O)C1CCN(C(=O)c2ccccc2N2C(=O)[C@@H]3Cc4c([nH]c5ccccc45)C(c4cccc(Cl)c4)N3C2=O)CC1 (stereo partly drawn) | – | – | – | – | – | · | · | · | · | · | ·
CCOC(=O)C1=c2s/c(=C\c3cccnc3)c(=O)n2C(N)=C(C(=O)OC)C1c1cccnc1 (stereo not drawn) | – | – | – | – | -5.1 | – | – | – | – | – | –
CC(=O)OC1C([N+]2(C)CCCCC2)C[C@H]2C3CC[C@H]4C[C@H](OC(C)=O)C([N+]5(C)CCCCC5)CC4(C)[C@H]3CCC12C (stereo partly drawn) | – | – | – | – | – | · | · | · | · | · | ·
CS(=O)(=O)N(CC(=O)Nc1ccc2c(c1)OCO2)Cc1ccccc1 | – | – | – | – | – | · | · | · | · | · | ·
COc1cccc(CNCc2ccc(OC)c3ccccc23)c1OC | – | – | – | – | – | · | · | · | · | · | ·
CCNCCOC(c1ccccc1)c1ccccc1 | – | – | – | – | -5.8 | 142% | – | 27% | 36% | – | ·
Oc1ccc(Nc2nc(NCC3CCCO3)c3ccccc3n2)cc1 (stereo not drawn) | – | – | – | – | -6.5 | – | – | -12.5% | 56.0% | 38.0% | –
CCOc1ccc(NC(=O)C(NC(=O)C2CCC(C)CC2)C(C)C)cc1 (stereo not drawn) | – | – | – | – | -5.7 | – | – | – | – | – | –
c1csc(-c2csc3nc(CN4CCOCC4)nc(NCc4ccc5c(c4)OCO5)c23)c1 | – | – | – | – | – | · | · | · | · | · | ·
Cc1ccc(S(=O)(=O)Nc2nc3ccccc3nc2NCC2CCCO2)c(C)c1 (stereo not drawn) | – | – | 14 | – | – | – | – | – | – | – | –
CCSC(C)CC1C/C(=N/O)c2c(CC)noc2C1 (stereo not drawn) | – | – | – | – | – | · | · | · | · | · | ·
CCCN1CCC(=O)N([C@H](CSc2ccc(Br)cc2)c2ccccc2)CC1 | – | – | – | – | – | · | · | · | · | · | ·
CN1CCC(NCCC(c2ccc(F)cc2)c2ccc(Cl)cc2)CC1 (stereo not drawn) | – | – | – | – | -5.4 | 104% | – | 18% | 56% | – | ·
COC(=O)c1ccc(-c2noc(CN(Cc3nccn3C)C(C)C)n2)cc1 | – | – | – | – | -5.1 | – | – | – | – | – | –
COc1ccccc1N1CCN(C(=O)CSc2nc(C)cc(=O)[nH]2)CC1 | – | – | – | – | -6.9 | · | · | · | · | – | – | TRPC4 spec 2=–;TRPC4 spec=–;HEK293 MPD ctr 2-1=–;HEK293 MPD ctr-1=–
COc1ccc(S(=O)(=O)NC(C)C(=O)Nc2ccc3c(c2)OCCO3)cc1OC (stereo not drawn) | – | – | – | – | -6.1 | – | – | – | – | – | –
O=C(O)/C=C/c1ccc(-n2ccnc2)cc1 | – | – | – | – | – | · | · | · | · | · | ·
SMILES | TRPC4 agonist | TRPC4 potent | TRPC6 activator | TRPC4 block | TRPC6 inhibitor | HEK293 MPD ctr-2 | HEK293 MPD ctr 2-2 | TRPC4/MOR mod | TRPC4 ctr inh 2 | TRPC6 block conf | TRPC6 act confirm | others
COc1ccc(-c2nc3cnccn3c2Nc2ccc(C)cc2)cc1 | – | – | – | – | -6.2 | -70% | – | -16% | 84% | 61% | –
CN(C)CCNc1ccc(-c2nn(C)c(=O)c3ccccc23)cc1[N+](=O)[O-] | – | – | – | – | -5.2 | -134% | – | -32% | 78% | 72% | –
CC(=O)N1CCOc2ccc(S(=O)(=O)NCCc3cccc(C)c3)cc21 | – | – | – | – | – | · | · | · | · | · | ·
O=C(O)c1ccc(-c2ccc(/C=N/Nc3ccc([N+](=O)[O-])cc3)o2)cc1 | 121 | 19 | 43 | – | – | + | – | 310% | – | – | 484%
CNC(=O)NC(=O)C(C)OC(=O)c1ccc(Cl)c(S(=O)(=O)Nc2ccc(F)cc2)c1 (stereo not drawn) | – | – | – | – | – | · | · | · | · | · | ·
Cc1c(Cl)cccc1Nc1nc(NCCO)c2ccccc2n1 | – | – | – | – | -6.9 | · | · | · | · | – | – | TRPC4 spec 2=51%;TRPC4 spec=–;HEK293 MPD ctr 2-1=–;HEK293 MPD ctr-1=–
CNCC(O)Cn1c2c(c3ccccc31)CCCC2 (stereo not drawn) | – | – | – | – | – | · | · | · | · | · | ·
Cc1cc(/C=N/NC(N)=S)c(C)n1-c1ccc(Cl)c(Cl)c1 | – | – | – | – | – | · | · | · | · | · | ·
CCCCNCC(O)(c1ccc(Cl)cc1)c1ccc(Cl)cc1 | – | – | – | – | -5 | 120% | – | 26% | 47% | – | ·
CC(=O)c1cccc(CN2CCN(Cc3ccccc3)C(CCO)C2)c1 (stereo not drawn) | – | – | – | – | – | · | · | · | · | · | ·
Cc1cccnc1NCC(O)COc1ccccc1 (stereo not drawn) | – | – | – | – | -6.5 | – | – | – | – | – | –
